VLA-4 inh = inhibition in a human VLA-4 binding assay; VLA-4 expressing cells, ligand binding flow cytometry; inhibition, % (about 7 µM as worked out from the volumes in the protocol); actives 0.2% (n = 330,000); in the data active = inhibition above about 50%
Beta2AR agonist = human beta-2 adrenergic receptor agonism by FAP. response, % (test concentration not listed). actives 0.43% (n = 340,000). AID 504454. P07550. Am2.2-beta2AR cells, FAP receptor internalization, flow cytometry;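 active = response above a set limit, near 3 SD of response in nonfluorescent compounds, cut at about 42% in these data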
CHOP inh = inhibitors of CHOP induction in ER stress response. CHO-K1 CHOP-promoter luciferase, tunicamycin-induced, 15-18 h. inhibition, % at 10 µM. actives 3.8% (n = 220,000). AID 2732;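 active = compounds that reduced the stress-induced luciferase reporter signal by more than about 70% of percent inhibition, limit read from the data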;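 note: 0% = tunicamycin plus vehicle and 100% = wells without tunicamycin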
XBP1 UPR activ = activators of adaptive arm of unfolded protein response (XBP1); CHO-XBP1 luciferase reporter, IRE1-XBP1 UPR activation, luminescence; percent of tunicamycin response, DMSO as zero; actives 0.33% (n = 330,000); activation, % at 20 µM;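 active = versus positive control, 20 µM dose yields 30% or more activation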;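 note: 100% = tunicamycin at 10 µg/mL and 0% = DMSO only wells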
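Material: CHO cell line with stable XBP1 luciferase reporter; schedule: 16-18 h cell attachment at 37 °C, then 6 h compound exposure; signal: glow luminescence from Steady-Glo reagent; medium: serum-containing F12 medium, 10% FBS; benchmarks: tunicamycin 10 µg/mL and vehicle-only wells; read-out: percent activation relative to tunicamycin reference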
UPR CHOP act = apoptotic UPR (CHOP) activation. CHO-CHOP luciferase reporter, luminescence; percent of tunicamycin response over DMSO baseline. activation, % at 10 µM. actives 0.34% (n = 330,000);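 active = at 10 µM dose, activation of 40% or more, normalized to positive control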;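 note: 100% = tunicamycin at 10 µg/mL and 0% = DMSO alone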
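System: CHO CHOP reporter cells. Amount: 500 cells per well. Buffer or medium: F12 medium, 10% FBS. Compound dosing: one dose, 10 µM in 0.5% DMSO. Incubation: 6 h compound exposure at 37 °C after overnight seeding. Technique: Steady-Glo luciferase luminescence. Benchmarks: tunicamycin and DMSO controls.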
* marks the source's active call; other numbers are inactive results; . = no result given. This excerpt belongs to a sample that is enriched for hits.

SMILES	VLA-4 inh	Beta2AR agonist	CHOP inh	XBP1 UPR activ	UPR CHOP act
Cc1ccc(NC(=O)c2ccc(-n3cncn3)c([N+](=O)[O-])c2)cc1F	4	12	.	-3	2
CC(=O)c1c(C)[nH]c(C(=O)C(C)Sc2nnc(NC3CC3)s2)c1C (centres undefined)	-4	-2	.	-3	-1
Cc1cccc(-n2ncc3c(N4CCC(C)CC4)ncnc32)c1	22	-4	73*	-3	4
CC(C)(C)n1nnnc1C(c1cccc(C#N)c1)N1CCC(Cc2ccccc2)CC1 (centres undefined)	7	7	80*	-3	5
Cc1nc2ccccc2c(=O)n1/N=C/c1cn[nH]c1-c1ccccc1	-1	8	9	1	-1
COc1ccc(N2CC(C(=O)NCc3nnnn3-c3ccc(C)c(C)c3)CC2=O)cc1 (centres undefined)	-4	0	.	-4	0
Cc1ccc(/C(O)=C/C(=O)C(=O)NNC(=O)C(O)(c2ccccc2)c2ccccc2)cc1	19	8	85*	-5	0
CCc1c(C)sc(NC(=O)c2cc(-c3cc(OC)ccc3OC)on2)c1C#N	0	3	86*	18	4
O=C(N/N=C/c1ccc(OCc2ccc(F)cc2)cc1)c1ccccc1	4	1	-15	0	3
C(C#CCN1CCOCC1)#CCN1CCOCC1	.	0	.	.	.
CSc1cccc(NC(=O)CCNS(=O)(=O)c2ccc3[nH]c(=O)oc3c2)c1	15	1	.	-3	-2
Cc1cccc(Nc2nc(-c3ccc(O)c(O)c3)cs2)n1	5	12	.	17	100*
CCn1c(O)c(/C=C2\C=Nc3ccccc32)sc1=Nc1ccccc1	-31	-2	79*	9	2
O=C(N/N=C\C=C\c1ccco1)c1cc(-c2ccc3ccccc3c2)n[nH]1	4	17	80*	5	5
CC(C)c1ccccc1NC(=O)Cn1c(-c2ccccc2Cl)nc2ccccc21	-7	8	11	-2	2
Clc1ccc(-c2nc3ccccc3nc2-c2ccccc2)cc1	3	-11	74*	2	1
O=C(c1ccccn1)N1CC=C(c2ccccc2)CC1	.	-6	-3	.	.
CCOc1ccc(NS(=O)(=O)c2ccc(NS(C)(=O)=O)cc2)cc1	-4	0	1	-6	-2
COCC1CCCN(C(=O)c2cc(COc3cncc(Cl)c3)on2)C1 (centres undefined)	20	-4	.	1	3
CC(C)C[C@H](NC(=O)c1nc[nH]c1C(=O)NCC(=O)OCc1ccccc1)C(=O)OCc1ccccc1	-5	0	.	-4	0
CCOc1ccc(C(=O)Nc2ccccc2-c2ccccc2)cc1Cl	0	-14	81*	-2	-3
CCOC(=O)c1sc(Nc2ccc(F)cc2)nc1C	-17	2	-29	5	3
CC1CCCCN1C(=O)CSc1nnc2c(n1)[nH]c1ccc(F)cc12 (centres undefined)	32	-5	.	0	5
Cc1csc(N2CCCC2c2nc3cc(Cl)c(N4CCCCC4)cc3n2CCCO)n1 (centres undefined)	-1	-5	.	-1	-1
Cc1cc(Nc2cccc(F)c2)nc(NCc2ccccc2)n1	1	10	71*	-4	3
SMILES	VLA-4 inh	Beta2AR agonist	CHOP inh	XBP1 UPR activ	UPR CHOP act
CC(=O)Nc1ccc(NS(=O)(=O)c2cc(-c3n[nH]c(=O)c4ccccc34)ccc2C)cc1	3	9	5	-1	1
O=C(CN1CCCCC1)Nc1ccc(NC(=O)c2ccc(Cl)cc2)cc1Cl	7	6	85*	18	2
O=C1Nc2ccc(Cl)cc2[C@@](C#CC2CC2)(C(F)(F)F)O1	26	.	102*	-5	0
Cc1cc(SCC(=O)N/N=C/c2ccc(O)cc2O)c(C)cc1Br	1	2	88*	-2	-2
Cc1ccc(C(C)C)c(OCC(=O)NC(=S)Nc2ccccc2N2CCOCC2)c1	6	8	.	0	1
COC(=O)CC1C(=O)NCCN1C(=S)Nc1ccc(F)cc1 (centres undefined)	4	8	8	2	1
CCOC(=O)c1cnc2ccc(OC)cc2c1NCc1ccccc1	-6	-10	51	-2	0
Fc1cccc(Cc2noc(CN3CCCCC3c3ccccn3)n2)c1 (centres undefined)	27	4	11	0	0
Cn1cccc1C(=O)Nc1ccc(Cl)c(S(=O)(=O)N2CCCCC2)c1	-4	5	.	-2	0
